Assay results reported in ChEMBL document CHEMBL1127731, “Structure-activity study of neuropeptide FF: contribution of N-terminal regions to affinity and activity” (J Med Chem, 1994).
Where a SMILES comes first, the peptide text is derived from it. [ ]: non-standard residue; d: D form. NMeF = CN[C@@H](Cc1ccccc1)C(=O)O

Columns and labels:
[1] = biological target: Neuropeptide FF receptor 2 (Rattus norvegicus, UniProt Q9EQD2); test: Binding affinity for NPPF receptor in rat spinal cord membranes using the radioligand [125I]-[Tyr1]NPFF; format: cell membranes, Membrane
Chain of Neuropeptide FF receptor 2 (Q9EQD2 whole entry): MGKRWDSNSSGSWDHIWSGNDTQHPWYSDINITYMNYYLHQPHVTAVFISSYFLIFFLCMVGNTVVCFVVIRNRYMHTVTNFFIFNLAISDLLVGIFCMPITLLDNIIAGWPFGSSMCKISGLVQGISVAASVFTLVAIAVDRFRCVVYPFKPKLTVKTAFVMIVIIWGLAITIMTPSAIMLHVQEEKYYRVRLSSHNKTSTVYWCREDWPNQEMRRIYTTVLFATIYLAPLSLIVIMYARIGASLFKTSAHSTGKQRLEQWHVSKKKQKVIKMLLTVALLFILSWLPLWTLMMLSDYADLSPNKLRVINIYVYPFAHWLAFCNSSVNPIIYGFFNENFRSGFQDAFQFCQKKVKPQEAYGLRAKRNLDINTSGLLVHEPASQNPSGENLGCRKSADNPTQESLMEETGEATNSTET
In short: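 Displacement of [125I][Tyr1]NPFF (0.1 nM final) from rat spinal cord membranes, 30 min at 25 °C, in 50 mM Tris-HCl pH 7.4 with 120 mM NaCl, 0.5% BSA, 0.1 mM bestatin, 1 mM EDTA, 0.5 mM diisopropylfluorophosphate. Unlabeled peptides 5×10^-11–10^-6 M; nonspecific binding with 10^-6 M [Tyr1]NPFF. Stopped by ice-cold buffer and centrifugation; pellet gamma-counted. Ki via Cheng-Prusoff from IC50; three determinations.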

[2] = species on record: Mus musculus; test: Minimum effective dose able to significantly reverse morphine analgesia in male CDF1 mice by tail-flick test; format: functional
In short: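 Analog (0, 1, 2.2, 8.8 or 22 nmol) coinjected icv with 5.5 nmol morphine in 150 mM NaCl, 10 mice per group. Radiant-heat tail-flick read 15 min later, baseline 2-3 s, 6 s cutoff defined as 100% analgesia. Percent antinociception = (Tt−Tc)/(6−Tc)×100.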

Compound	Ki [1] [nM]	MED [2] [nmol]
CC(C)C[C@H](N)C(=O)N[C@@H](Cc1ccccc1)C(=O)N[C@@H](CCC(N)=O)C(=O)N1CCC[C@@H]1C(=O)N[C@@H](CCC(N)=O)C(=O)N[C@@H](CCCNC(=N)N)C(=O)N[C@@H](Cc1ccccc1)C(N)=O	33	
NC(=O)CC[C@H](NC(=O)[C@@H]1CCCN1C(=O)[C@@H](N)CCC(N)=O)C(=O)N[C@@H](CCCN=C(N)N)C(=O)N[C@@H](Cc1ccccc1)C(N)=O	20.9	> 22
NC(=O)CC[C@H](NC(=O)[C@H]1CCCN1C(=O)[C@@H](N)CCC(N)=O)C(=O)N[C@@H](CCCN=C(N)N)C(=O)N[C@@H](Cc1ccccc1)C(N)=O	64	
CC(C)C[C@H](NC(=O)[C@@H](N)Cc1ccc(O)cc1)C(=O)N[C@@H](Cc1ccccc1)C(=O)N[C@@H](CCC(N)=O)C(=O)N1CCC[C@@H]1C(=O)N[C@@H](CCC(N)=O)C(=O)N[C@@H](CCCN=C(N)N)C(=O)N[C@@H](Cc1ccccc1)C(N)=O	30	
CC(C)C[C@H](NC(=O)[C@@H](N)Cc1ccc(O)cc1)C(=O)N[C@@H](Cc1ccccc1)C(=O)N[C@@H](CCC(N)=O)C(=O)N1CCC[C@H]1C(=O)N[C@@H](CCC(N)=O)C(=O)N[C@@H](CCCN=C(N)N)C(=O)N[C@@H](Cc1ccccc1)C(N)=O	0.2	8.8
NC(=O)CC[C@H](NC(=O)[C@H]1CCCN1)C(=O)N[C@@H](CCCN=C(N)N)C(=O)N[C@@H](Cc1ccccc1)C(N)=O	94	
NC(=O)CC[C@H](NC(=O)[C@H]1CCCN1C(=O)[C@H](CCC(N)=O)NC(=O)[C@@H](N)Cc1ccccc1)C(=O)N[C@@H](CCCN=C(N)N)C(=O)N[C@@H](Cc1ccccc1)C(N)=O	45	
NC(=O)CC[C@H](NC(=O)[C@@H]1CCCN1C(=O)[C@H](CCC(N)=O)NC(=O)[C@@H](N)Cc1ccccc1)C(=O)N[C@@H](CCCN=C(N)N)C(=O)N[C@@H](Cc1ccccc1)C(N)=O	0.43	22
CC(C)C[C@@H](NC(=O)[C@H](N)Cc1ccc(O)cc1)C(=O)N[C@H](Cc1ccccc1)C(=O)N[C@@H](CCC(N)=O)C(=O)N1CCC[C@H]1C(=O)N[C@@H](CCC(N)=O)C(=O)N[C@@H](CCCNC(=N)N)C(=O)N[C@@H](Cc1ccccc1)C(N)=O	1	
CC(C)C[C@@H](NC(=O)[C@H](N)Cc1ccc(O)cc1)C(=O)N[C@@H](Cc1ccccc1)C(=O)N[C@@H](CCC(N)=O)C(=O)N1CCC[C@H]1C(=O)N[C@@H](CCC(N)=O)C(=O)N[C@@H](CCCN=C(N)N)C(=O)N[C@@H](Cc1ccccc1)C(N)=O	0.5	
CC(C)C[C@H](N)C(=O)N[C@@H](Cc1ccccc1)C(=O)N[C@@H](CCC(N)=O)C(=O)N1CCC[C@H]1C(=O)N[C@@H](CCC(N)=O)C(=O)N[C@@H](CCCN=C(N)N)C(=O)N[C@@H](Cc1ccccc1)C(N)=O	0.2	
CC(C)C[C@H](NC(=O)[C@@H](N)Cc1ccccc1)C(=O)N[C@@H](Cc1ccccc1)C(=O)N[C@@H](CCC(N)=O)C(=O)N1CCC[C@H]1C(=O)N[C@@H](CCC(N)=O)C(=O)N[C@@H](CCCN=C(N)N)C(=O)N[C@@H](Cc1ccccc1)C(N)=O		22
N=C(N)NCCC[C@H](NC(=O)[C@@H](N)CCC(N)=O)C(=O)N[C@@H](Cc1ccccc1)C(N)=O (H-Gln-Arg-Phe-NH2)	300	
CC(C)C[C@H](NC(=O)[C@H](N)Cc1ccc(O)cc1)C(=O)N(C)[C@@H](Cc1ccccc1)C(=O)N[C@@H](CCC(N)=O)C(=O)N1CCC[C@H]1C(=O)N[C@@H](CCC(N)=O)C(=O)N[C@@H](CCCN=C(N)N)C(=O)N[C@@H](Cc1ccccc1)C(N)=O (H-[dY]L[NMeF]QPQRF-NH2)	0.16	8.8
CC(C)C[C@@H](NC(=O)[C@H](N)Cc1ccc(O)cc1)C(=O)N(C)[C@@H](Cc1ccccc1)C(=O)N[C@@H](CCC(N)=O)C(=O)N1CCC[C@H]1C(=O)N[C@@H](CCC(N)=O)C(=O)N[C@@H](CCCNC(=N)N)C(=O)N[C@@H](Cc1ccccc1)C(N)=O (H-[dY][dL][NMeF]QPQRF-NH2)	0.19	
H-FLFGPQRF-NH2	10	
H-FLFQGQRF-NH2	1.2	8.8
H-FLFQPGRF-NH2	0.6	
H-FLYQPQRF-NH2	0.22	
